Test results taken from ChEMBL document CHEMBL4428057, “Discovery, Synthesis, and Evaluation of 2,4-Diaminoquinazolines as a Novel Class of Pancreatic β-Cell-Protective Agents against Endoplasmic Reticulum (ER) Stress” (J Med Chem, 2016).
Active and inactive are the calls of the source.

Tests used:
INS1 [1] = experiment: Reversal of tunicamycin-induced suppression of MafA mRNA levels in rat INS-1 cells at 20 uM after 24 hrs by qRT-PCR method; type: functional, cell-based
Procedure, shortened: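 INS-1 cells (4×10^5/well, 6-well plates) given Tm 0.1 µg/mL ± compound 20 µM or DMSO for 24 h. INS1, INS2, PDX1 and MafA mRNA measured by qRT-PCR with rat primers. Means of 3 replicate wells, representative of 3 independent experiments; SD.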

Beta-TC6 = experiment: Protection against tunicamycin induced endoplasmic reticulum stress in mouse BetaTC6 cells assessed as increase in cell viability after 72 hrs by CellTiter-Glo assay; type: functional, cell-based
Procedure, shortened: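 βTC6 cells (DMEM, 15% FBS) seeded at 3×10^3/well in 384-well plates with Tm 0.25 µg/mL ± compound or DMSO for 72 h. Viability by CellTiter-Glo (ATP luminescence) or MTT: 3 h with reagent at 37 °C, then 4 h with crystal-dissolving solution, absorbance at 570 nm. 3 replicate wells, 3 experiments.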

INS1 [2] = experiment: Suppression of tunicamycin impaired glucose-stimulated insulin secretion in rat INS-1 cells at 10 to 20 uM preincubated for 24 hrs followed by 25 mM glucose addition for 1 hr by ELISA; type: functional, cell-based
Procedure, shortened: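 INS-1 cells in 96-well plates given Tm 0.1 µg/mL plus compound for 24 h, preincubated 1 h in KRBH (pH 7.4, 2% BSA) with 2.5 mM glucose, then 1 h in 2.5 or 25 mM glucose. Secreted insulin by ELISA, corrected for total protein (Bradford); 2.5 mM glucose without Tm set to 1.0.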

[3] = molecular target: T1, Eukaryotic translation initiation factor 2-alpha kinase 3 (Rattus norvegicus) (UniProt Q9Z1Z1); experiment: Inhibition of PERK pathway in rat INS-1 cells assessed as reduction in tunicamycin induced ATF4 mRNA levels at 20 uM after 2 to 24 hrs by qRT-PCR method; type: cell-based
T1 sequence (whole entry): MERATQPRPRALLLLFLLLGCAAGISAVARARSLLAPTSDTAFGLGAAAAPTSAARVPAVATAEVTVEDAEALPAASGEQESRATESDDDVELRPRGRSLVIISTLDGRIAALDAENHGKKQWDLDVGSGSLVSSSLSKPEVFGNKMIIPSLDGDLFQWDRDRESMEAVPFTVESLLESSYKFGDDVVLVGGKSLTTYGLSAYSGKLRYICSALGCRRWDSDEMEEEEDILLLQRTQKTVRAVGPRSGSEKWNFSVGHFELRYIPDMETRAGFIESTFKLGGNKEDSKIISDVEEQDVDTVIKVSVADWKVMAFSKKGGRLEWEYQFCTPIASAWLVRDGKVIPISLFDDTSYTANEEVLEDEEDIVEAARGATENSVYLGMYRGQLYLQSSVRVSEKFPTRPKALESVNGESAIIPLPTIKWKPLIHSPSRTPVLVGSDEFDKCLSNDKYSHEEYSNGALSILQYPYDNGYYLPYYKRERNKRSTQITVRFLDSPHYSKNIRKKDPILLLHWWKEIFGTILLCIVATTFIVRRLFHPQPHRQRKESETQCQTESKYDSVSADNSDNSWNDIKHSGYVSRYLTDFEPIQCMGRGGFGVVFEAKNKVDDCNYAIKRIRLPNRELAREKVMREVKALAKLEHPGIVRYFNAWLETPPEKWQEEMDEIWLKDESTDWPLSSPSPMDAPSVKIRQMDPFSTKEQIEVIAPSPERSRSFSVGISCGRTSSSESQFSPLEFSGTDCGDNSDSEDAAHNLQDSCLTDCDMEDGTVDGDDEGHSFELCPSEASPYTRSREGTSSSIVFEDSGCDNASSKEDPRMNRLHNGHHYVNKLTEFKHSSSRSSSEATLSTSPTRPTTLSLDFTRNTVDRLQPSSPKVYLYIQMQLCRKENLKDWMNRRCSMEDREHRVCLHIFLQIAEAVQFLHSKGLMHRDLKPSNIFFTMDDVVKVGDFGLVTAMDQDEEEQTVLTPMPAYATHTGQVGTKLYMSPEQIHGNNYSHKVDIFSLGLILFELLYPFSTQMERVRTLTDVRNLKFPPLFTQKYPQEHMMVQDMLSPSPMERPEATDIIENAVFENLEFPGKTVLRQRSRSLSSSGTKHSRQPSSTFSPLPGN
Procedure, shortened: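 ATF4 or CHOP mRNA measured by qRT-PCR in INS-1 cells treated with Tm 0.1 µg/mL ± compound 20 µM or DMSO for the indicated times. Expressed as fold-increase over untreated control; means of 3 replicate wells, representative of 3 independent experiments, SD.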

[4] = molecular target: T2, Cyclic AMP-dependent transcription factor ATF-6 alpha (Rattus norvegicus) (UniProt G3V909); experiment: Inhibition of ATF6 in rat INS-1 cells assessed as suppression of tunicamycin induced GRP94 mRNA levels at 20 uM after 4 to 24 hrs by qRT-PCR method; type: cell-based
T2 sequence (whole entry): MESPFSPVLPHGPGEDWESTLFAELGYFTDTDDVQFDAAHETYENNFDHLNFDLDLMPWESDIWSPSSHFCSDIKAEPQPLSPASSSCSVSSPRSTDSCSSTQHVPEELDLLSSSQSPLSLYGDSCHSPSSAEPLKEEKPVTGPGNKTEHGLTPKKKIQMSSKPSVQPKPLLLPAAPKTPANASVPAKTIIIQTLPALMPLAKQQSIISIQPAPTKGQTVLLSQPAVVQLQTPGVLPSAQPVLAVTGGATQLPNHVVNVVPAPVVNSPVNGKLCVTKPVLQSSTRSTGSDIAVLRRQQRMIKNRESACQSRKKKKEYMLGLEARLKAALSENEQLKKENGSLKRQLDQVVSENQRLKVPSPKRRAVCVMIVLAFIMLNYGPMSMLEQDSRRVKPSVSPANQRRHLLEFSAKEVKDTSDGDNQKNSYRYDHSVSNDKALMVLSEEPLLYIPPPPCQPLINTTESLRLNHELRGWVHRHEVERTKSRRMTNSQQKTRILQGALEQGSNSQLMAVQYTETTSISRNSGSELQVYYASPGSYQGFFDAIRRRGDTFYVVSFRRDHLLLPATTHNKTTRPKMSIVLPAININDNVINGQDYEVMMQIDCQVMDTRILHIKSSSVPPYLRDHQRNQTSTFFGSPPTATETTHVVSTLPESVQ
Procedure, shortened: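 INS-1 cells seeded at 4×10^5/well in 6-well plates, given Tm 0.1 µg/mL ± compound 20 µM or DMSO for the indicated times. Bip or GRP94 mRNA measured by qRT-PCR, expressed as fold-increase over untreated control. Means of 3 replicate wells, representative of 3 independent experiments.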

INS1 [5] = experiment: Protection against BFA induced endoplasmic reticulum stress in rat INS-1 cells assessed as increase in cell viability at 20 uM after 72 hrs by CellTiter-Glo assay; type: functional, cell-based
Procedure, shortened: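 INS-1 cells at 3×10^3/well (384-well) treated with brefeldin A 0.2 µg/mL ± compound 20 µM or DMSO for 72 h. Viability read as intracellular ATP by CellTiter-Glo luminescence. Means of 3 replicate wells, representative of 3 independent experiments; SD.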

COc1ccc(CNc2nc(N3CCCCC3CO)nc3ccccc23)cc1 (racemic)
active: Activity (INS1 [1]) | Activity (Beta-TC6) Dose-dependent effect | Activity (INS1 [2]) | inhibition [3] | inhibition [4] | Activity (INS1 [5])
